Data on 2 compounds can be found in ChEMBL document CHEMBL3045249, “Synthesis of glucose-fipronil conjugate and its phloem mobility” (J Agric Food Chem, 2011).

Each structure is given as a SMILES string. Values after ≈ are worked out from the molar mass of the structure shown.

Series [1] deals with Lower stem. As to the kind of experiment: Drug metabolism in adult Ricinus communis (castor bean) lower stem assessed as compound conversion to fipronil at 2 mM measured 48 to 72 hr post treatment by HPLC-MS method. The series is classed as ADME. The conditions noted are these: 2000 µM. Summed up: (§1)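 Adult castor bean plants. On each of two fully expanded leaves, 100 mm2 of the adaxial surface was abraded with a Celite slurry, rinsed and blotted dry. 200 μL of aqueous GTF in 0.1% Tween 80/10% acetone was applied per leaf; vehicle alone served as control. After 48 and 72 h, plants were cut into apical leaves, upper stem, lower stem and roots (three replicates). 2 g tissue was acetone-extracted with 15 min sonication. Fipronil was quantified by C18 HPLC (acetonitrile/water 50:50, 1.0 mL/min, 210 nm) against external calibration.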

For series [2], the system named is Phloem. In words: Phloem mobility in Ricinus communis (castor bean) seedlings phloem sap assessed as drug level at 200 uM measured 3.5 hr post dose by DiBAC4 indicator based flow cytometry relative to untreated control. The class given is ADME. For orientation: In flow cytometry, cells or beads pass a laser one at a time.
In series [3] the test system is Apical leaf. In words: Drug metabolism in adult Ricinus communis (castor bean) apical leaves assessed as compound conversion to fipronil at 2 mM measured 48 to 72 hr post treatment. The conditions noted are these: 2000 µM. The series is classed as ADME. The gist of the method:
as §1

Series [4] has as its system Upper stem. As to the kind of experiment: Drug metabolism in adult Ricinus communis (castor bean) upper stem assessed as compound conversion to fipronil at 2 mM measured 48 to 72 hr post treatment by HPLC-MS method. The conditions noted are these: 2000 µM. The series is classed as ADME. Summed up: as §1
For series [5], the system named is Lower stem. In words: Drug metabolism in adult Ricinus communis (castor bean) lower stem assessed as compound conversion to fipronil at 2 mM measured 48 to 72 hr post treatment. The class given is ADME. The conditions noted are these: 2000 µM. Summed up: as §1
Series [6] concerns Phloem. As to the kind of experiment: Phloem mobility in Ricinus communis (castor bean) seedlings phloem sap assessed as drug level at 200 uM by HPLC-MS method. The class given is ADME. The gist of the method: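 Six-day castor bean seedlings, endosperm removed. After 1 h the hypocotyl was severed and phloem sap collected from the upper hypocotyl. Sap was analysed by C18 HPLC (acetonitrile/water 50:50, 1.0 mL/min, 210 nm, 25 °C) with external calibration; identity was confirmed by positive-ion APCI-MS.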

For series [7], the system named is Phloem. In words: Phloem mobility in Ricinus communis (castor bean) seedlings phloem sap assessed as drug level at 200 uM measured 7 hr post dose by DiBAC4 indicator based flow cytometry relative to untreated control. The class given is ADME.
For series [8], the system named is Root. As to the kind of experiment: Drug metabolism in adult Ricinus communis (castor bean) roots assessed as compound conversion to fipronil at 2 mM measured 48 to 72 hr post treatment. The class given is ADME. As to conditions: 2000 µM; call rule not given here. Summed up: as §1
Series [9] relates to Apical leaf. As to the kind of experiment: Drug metabolism in adult Ricinus communis (castor bean) apical leaves assessed as compound conversion to fipronil at 2 mM measured 48 to 72 hr post treatment by HPLC-MS method. The class given is ADME. The conditions noted are these: 2000 µM. The gist of the method: as §1
The test system of series [10] is Phloem. In words: Phloem mobility in Ricinus communis (castor bean) seedlings phloem sap assessed as drug level at 200 uM measured 8 hr post dose by DiBAC4 indicator based flow cytometry. The series is classed as ADME. The gist of the method: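 Protoplasts from cotyledons were isolated by 4 h digestion at 28 °C in cellulase/pectinase with 0.6 M mannitol and MES pH 5.8. They were suspended in buffer with 200 μM compound, or none for control, and shaken at 28 °C for 8 h. Every 2 h, samples were stained with 2 μM DiBAC4(3) for 30 min. Fluorescence of 20000 viable cells was read by flow cytometry (ex 488/em 530 nm) and expressed relative to fresh cells; n = 3, Duncan's test.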

The test system of series [11] is Upper stem. In words: Drug metabolism in adult Ricinus communis (castor bean) upper stem assessed as compound conversion to fipronil at 2 mM measured 48 to 72 hr post treatment. As to conditions: 2000 µM. The class given is ADME. Summed up:
as §1

The test system of series [12] is Root. As to the kind of experiment: Drug metabolism in adult Ricinus communis (castor bean) roots assessed as compound conversion to fipronil at 2 mM measured 48 to 72 hr post treatment by HPLC-MS method. The class given is ADME. The conditions noted are these: 2000 µM. Summed up: as §1
The next series has as its system Plutella xylostella. As to the kind of experiment: Insecticidal activity against Plutella xylostella (diamondback moth) third-instar larvae measured 24 hr post dose by leaf disk dipping assay. The class given is functional. As to conditions: foliar. Summed up:
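Third-instar larvae, leaf disk dip. Compounds were dissolved in acetone and suspended in water with 0.1% Tween 80. 5.5 cm leaf disks were dipped 30 s and air-dried 2 h, then 10 larvae were placed per dish. Control was 10% acetone/0.1% Tween 80. Incubation at 26 ± 2 °C, 70% RH, 16:8 h light/dark; five replicates. Mortality was scored at 24 h and LC50 derived with 95% confidence limits.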

For the compound `N#Cc1nn(-c2c(Cl)cc(C(F)(F)F)cc2Cl)c(NCc2cn([C@@H]3O[C@H](CO)[C@@H](O)[C@H](O)[C@H]3O)nn2)c1[S+]([O-])C(F)(F)F` (stereo not given in full), the Drug metabolism result in the series on Lower stem [1], in the series with Apical leaf [3], with Upper stem [4], in the series with Lower stem [5], in the series on Root [8] and with Apical leaf [9] was “Active” in each case. The Drug metabolism entry in the series with Upper stem [11] and in the series with Root [12] was “Active” each time. The “fold change (FC)” value amounted to 0.25 with Phloem [2] and 0.45 in the series on Phloem [7]. Besides, the Drug mobility result with Phloem [6] and in the series on Phloem [10] was “Active” each time.

For `N#Cc1nn(-c2c(Cl)cc(C(F)(F)F)cc2Cl)c(N)c1[S+]([O-])C(F)(F)F` (stereo not given) [FIPRONIL], in the series on Plutella xylostella, the LC50 (in general, the concentration lethal to half of the exposed cells or organisms) was determined as 21.4 µg/mL (≈ 48.9 µM). In addition, the Drug mobility result with Phloem [6] and in the series on Phloem [10] was “Not Active” throughout.
